Bioassay records (PubChem)
ANO1 block = TMEM16A chloride channel inhibitors, primary screen, cell-based, HTS; Anoctamin-1 (Mus musculus), Q8BHY3; HEK293 TMEM16A/YFP iodide influx fluorescence, ionomycin; normalized B-score (activity score, 25-100; higher = stronger inhibition) at 10 µM; actives 1.2% (n = 310,000); AID 588511, 2011;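 active = ratio plate-corrected score three or more library SD toward inhibition, starting fluorescence score within five deviations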;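 note: score derived from kinetic fluorescence span divided by baseline fluorescence per well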
TMEM16A act = TMEM16A chloride channel activators or potentiators, primary screen, cell-based, HTS | Anoctamin-1 (Mus musculus), Q8BHY3 | HEK293 TMEM16A/YFP-H148Q/I152L, iodide quench fluorescence; stronger effect = lower value | B-score at 10 µM | actives 0.3% (n = 340,000);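 active = fluorescence-ratio B-score plate-corrected deviation score at least 3 library SD below zero, with starting fluorescence score within 5 deviations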;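 note: channel opened by trigger with iodide after compound preincubation; score built on the fluorescence ratio of max minus min over baseline; more negative score means more quench and so TMEM16A activation or potentiation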
Apaf-1 inh = inhibitors of human Apaf-1 apoptosome, primary screen, biochemical, DEVD-Rh110 fluorescence, uHTS. Apoptotic protease-activating factor 1 (Homo sapiens), O14727. reconstituted apoptosome caspase-3 activity. inhibition, % at 20 µM. actives 0.71% (n = 330,000); active = inhibition of at least 40% at 20 µM;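 note: plate controls were DMSO wells for no effect and DEVD-CHO caspase inhibitor wells for full effect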
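detection = Rh110 fluorescence intensity | test system = biochemical Apaf-1 apoptosome reconstitution | also added = cytochrome c and DEVD-Rh110 substrate | schedule = 30 min plus 50 min, RT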
UBC13 polyUb = UBC13 polyubiquitin chain formation inhibitors, primary screen, biochemical, TR-FRET, uHTS | Ubiquitin-conjugating enzyme E2 N (Homo sapiens), P61088 | inhibition, % at 20 µM | actives 0.47% (n = 330,000) | AID 485273, 2010; in the data active = inhibition above about 45%, passing the limit was not always enough
Target sequence (P61088 whole entry, looked up): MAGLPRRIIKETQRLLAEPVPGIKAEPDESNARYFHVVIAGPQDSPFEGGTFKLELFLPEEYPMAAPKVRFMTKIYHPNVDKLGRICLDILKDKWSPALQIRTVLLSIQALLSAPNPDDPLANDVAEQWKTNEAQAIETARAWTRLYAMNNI
FID counter = compounds displacing fluorescent DNA intercalator, primary screen, artefact control for HCV NS3 helicase inhibitor project, biochemical, FID fluorescence; DNA fluorescent intercalator displacement; AID 1845, 2009; inhibition, % at 7.9 µM; actives 0.17% (n = 290,000); in the data active = inhibition above about 37%;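 note: 0% = vehicle and 100% = reference compound; higher means more ethidium bromide displaced from hairpin DNA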
Active calls of the source: *. In the library only some 2.4% were active in any assay of this set; here they are far more common.

COc1ccc(-c2ccc(/C=C3\C(=O)N(c4ccccc4)N=C3c3ccccc3)o2)c([N+](=O)[O-])c1 was read as ANO1 block inactive, TMEM16A act inactive, Apaf-1 inh 0.8, UBC13 polyUb -51.4 and FID counter -0.1.
O=C1NCCCC2c3cc(O)c4ccccc4c3OC12N1CCCCC1 (configuration not stated) was read as ANO1 block inactive, Apaf-1 inh 93.0*, UBC13 polyUb -35.8 and FID counter -9.3.
`Cc1ccc(/C=C/c2onc(C)c2S(=O)(=O)N2CCC(C(=O)N3CCCCC3)CC2)cc1` gave ANO1 block inactive, TMEM16A act inactive, Apaf-1 inh 29.3, UBC13 polyUb 4.3 and FID counter -39.2.
Screening CCOc1ncccc1C(=O)Nc1cc(S(=O)(=O)N2CCCCC2)ccc1Cl returned TMEM16A act inactive, Apaf-1 inh -12.7 and UBC13 polyUb -3.6.
COc1ccccc1CN1CCC(CNS(=O)(=O)c2cc(-c3onc(C)c3C)ccc2OC)CC1 was read as ANO1 block inactive, TMEM16A act inactive, Apaf-1 inh 2.1, UBC13 polyUb 10.7 and FID counter 44.5*.
Cc1onc(-c2ccccc2Cl)c1C(=O)NC(=S)NCC(=O)c1ccccc1 was read as ANO1 block inactive, TMEM16A act -9.01*, Apaf-1 inh 0.1, UBC13 polyUb -4.6 and FID counter -1.0.
`CCOC(=O)c1cnc2ccc(OC)cc2c1Nc1ccc(N2CCN(C)CC2)cc1` gave ANO1 block inactive, TMEM16A act inactive, Apaf-1 inh 11.9, UBC13 polyUb 17.4 and FID counter 43.9*.
`CCOC(=O)C1(CCc2ccccc2)CCN(C(=O)c2cnc(C)cn2)CC1` gave ANO1 block inactive, TMEM16A act inactive, Apaf-1 inh 6.9, UBC13 polyUb 2.5 and FID counter -29.8.
Screening O=C(OCC(=O)N1CCC(c2ccccc2)=N1)c1ccc([N+](=O)[O-])s1 returned ANO1 block inactive, TMEM16A act inactive, Apaf-1 inh 51.6* and UBC13 polyUb -11.7.
FC(F)(F)c1cccc(N2CCN(C(=S)NCC3CCCO3)CC2)c1 (configuration not stated) was read as ANO1 block 25*, TMEM16A act inactive, Apaf-1 inh 10.1, UBC13 polyUb 3.9 and FID counter -12.6.
Screening COc1ccc(-c2cc(C(=O)N3CCc4ccccc4C3)no2)cc1OC returned ANO1 block inactive, TMEM16A act -6.36*, Apaf-1 inh 24.1, UBC13 polyUb -6.9 and FID counter -39.9.
`O=C(NCCCN1CCCC1=O)C1CCN(S(=O)(=O)c2ccccc2)CC1` gave TMEM16A act inactive, Apaf-1 inh -8.5 and UBC13 polyUb 14.3.
Screening Cc1ccc(NC(=O)Cn2cnc3c(nnn3Cc3ccc(F)cc3)c2=O)cc1 returned ANO1 block inactive, TMEM16A act inactive, Apaf-1 inh -18.5, UBC13 polyUb -8.3 and FID counter 0.6.
For COc1cc(C2CC(=O)c3c([nH]c(C(=O)OCCOC(C)C)c3C)C2)cc(OC)c1OC (configuration not stated) the results were ANO1 block 100*, TMEM16A act inactive, Apaf-1 inh 2.5, UBC13 polyUb 7.3 and FID counter -31.9.
For Cc1ccc(OCC(=O)NNC(=S)NC(=O)C2CCCCC2)c(C)c1 the results were ANO1 block inactive, TMEM16A act inactive, Apaf-1 inh 10.3, UBC13 polyUb -4.2 and FID counter -25.7.
For CCC(C)c1ccc(C(C)NC(=S)NC2CCCCC2)cc1 (configuration not stated) the results were ANO1 block 100*, TMEM16A act inactive, Apaf-1 inh 0.6, UBC13 polyUb 7.1 and FID counter -22.9.
CCc1nnc(NS(=O)(=O)c2ccc(NC(=S)NC(=O)/C=C/c3ccc(C(C)C)cc3)cc2)s1 was read as ANO1 block 100*, TMEM16A act inactive, Apaf-1 inh 21.7, UBC13 polyUb -56.2 and FID counter -23.7.
For CC1CCC(C(C)C)C(OC(=O)Cn2c(-c3ccccc3)[n+](C)c3ccccc32)C1 (configuration not stated) the results were ANO1 block 100*, TMEM16A act inactive, Apaf-1 inh 3.1, UBC13 polyUb 36.6 and FID counter 31.5.
`COc1ccc(N2CC(C(=O)Nc3nc4ccc(S(C)(=O)=O)cc4s3)CC2=O)cc1` (configuration not stated) gave ANO1 block inactive, TMEM16A act inactive, Apaf-1 inh 14.7, UBC13 polyUb -2.5 and FID counter -20.7.
Screening O=C(COc1ccccc1Cl)NCCCNC(=O)c1ccco1 returned ANO1 block inactive, TMEM16A act inactive, Apaf-1 inh 3.3, UBC13 polyUb -6.9 and FID counter -10.5.
`O=C(NCc1ccccc1C(F)(F)F)C1CC(c2ccccc2[N+](=O)[O-])=NO1` (configuration not stated) gave ANO1 block inactive, TMEM16A act inactive, Apaf-1 inh 3.3, UBC13 polyUb 10.4 and FID counter -6.0.
O=C(c1ccc(-c2ccccc2)cc1)C1CCCN(Cc2ccncc2)C1 (configuration not stated) was read as ANO1 block 100*, TMEM16A act inactive, Apaf-1 inh 24.5, UBC13 polyUb 6.9 and FID counter -9.7.
Screening CCN1C(=NCCCCO)N[C@@H](c2cccc(C(F)(F)F)c2)C(C(=O)OC)=C1C returned ANO1 block inactive, TMEM16A act inactive, Apaf-1 inh 0.6, UBC13 polyUb 6.2 and FID counter 10.5.
COc1ccc(CCn2c(=N)c(C(=O)NCc3ccco3)cc3c(=O)n4ccccc4nc32)cc1OC was read as TMEM16A act inactive.
CCc1ccc(NC(=S)NC(=O)c2c(-c3ccccc3Cl)noc2C)cc1 was read as ANO1 block inactive, TMEM16A act inactive, Apaf-1 inh -7.6, UBC13 polyUb 5.8 and FID counter -3.5.
For O=C(NC12CC3CC(CC(C3)C1)C2)N1CCN(C(=O)c2ccco2)CC1 the results were ANO1 block inactive, TMEM16A act inactive, Apaf-1 inh 5.9, UBC13 polyUb 1.9 and FID counter -14.8.
COC(=O)c1ccccc1S(=O)(=O)N1CCC(C(=O)OC(C)C(=O)N(C)Cc2ccccc2)CC1 (configuration not stated) was read as TMEM16A act inactive.
For CCOC(=O)C1(CCc2ccccc2)CCN(Cc2ccc(OC)cc2)CC1 the results were ANO1 block 25*, TMEM16A act inactive, Apaf-1 inh 9.8, UBC13 polyUb 1.5 and FID counter 24.2.
Screening COc1cccc(-c2c(C#N)c(N)nc3c2c(=O)nc2sccn23)c1 returned ANO1 block inactive, Apaf-1 inh -2.5, UBC13 polyUb 8.9 and FID counter -5.8.
